Measurements taken from ChEMBL document CHEMBL2169835, “Flavonoid dimers as novel, potent antileishmanial agents” (J Med Chem, 2012).

What was measured:
RAW264.7 = assay: Cytotoxicity against mouse RAW264.7 cells after 72 hrs by MTS assay; format: cell-based; settings: RAW264.7, 72 h
In short: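 RAW 264.7 murine macrophage line was plated at 1 × 10^4 cells per well in supplemented DMEM. Cells received a graded compound series for 72 h at 37 °C, 5% CO2, with a maximum of 1% DMSO. Viability was measured by MTS with PMS coupling at OD 490 nm, as percent of untreated control. The IC50 was the concentration reducing OD by half, given as mean ± SEM, N = 1–4.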

Leishmania donovani [1] = assay: Antimicrobial activity against pentamidine-resistant Leishmania donovani AG83PentR50 promastigote assessed as inhibition of parasite growth after 72 hrs by MTS assay; format: functional, organism-based; settings: AG83PentR50, 72 h
In short: (§1)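 Promastigotes were grown in Schneider's medium pH 6.9 with 10% heat-inactivated FBS at 27 °C, seeded at 1 × 10^5 per well, and exposed to serial concentrations for 72 h at 27 °C. Compounds were in DMSO (≤1% final) or water. MTS:PMS (20:1) was added for 4 h, then OD490 was read. Survival was % of untreated control; IC50 = concentration halving OD; N = 1−4.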

Leishmania donovani [2] = assay: Antimicrobial activity against SSG-resistant Leishmania donovani 39 promastigote assessed as inhibition of parasite growth after 72 hrs by MTS assay; format: functional, organism-based; settings: Leishmania donovani, 39, 72 h; in short: as §1
Leishmania donovani [3] = assay: Antimicrobial activity against wild-type Leishmania donovani AG83 promastigote assessed as inhibition of parasite growth after 72 hrs by MTS assay; format: functional, organism-based; settings: AG83, 72 h
In short: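 Promastigotes were grown in Schneider's medium pH 6.9 with 10% heat-inactivated FBS at 27 °C, seeded at 1 × 10^5 per well, and exposed to serial concentrations for 72 h at 27 °C. Compounds were in DMSO (≤1% final) or water. MTS:PMS (20:1) was added for 4 h, then OD490 was read.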

| Structure (SMILES) | IC50 (RAW264.7) [µM] | IC50 (Leishmania donovani [1]) [µM] | IC50 (Leishmania donovani [2]) [µM] | IC50 (Leishmania donovani [3]) [µM] |
| --- | --- | --- | --- | --- |
| Cc1ccc2oc(-c3ccc(OCCOCCOCCOCCOc4ccc(-c5cc(=O)c6cc(C)ccc6o5)cc4)cc3)cc(=O)c2c1 | > 100 | > 24 | > 24 | > 24 |
| O=c1cc(-c2ccc(OCCOCCOCCOCCOCCOCCOc3ccc(-c4cc(=O)c5ccc(F)cc5o4)cc3)cc2)oc2cc(F)ccc12 | 7.8 | 4.6 | 4.2 | 4.2 |
| O=C(O)CCC(=O)N(CCOCCOc1ccc(-c2cc(=O)c3ccccc3o2)cc1)CCOCCOc1ccc(-c2cc(=O)c3ccccc3o2)cc1 | 65 | 27 | > 100 | > 100 |
| Cc1c(-c2ccc(OCCOCCOCCOCCOc3ccc(-c4oc5ccccc5c(=O)c4C)cc3)cc2)oc2ccccc2c1=O | 8.1 | > 20 | > 19 | 6.9 |
| O=c1cc(-c2ccc(OCCOCCOc3ccc(-c4cc(=O)c5ccccc5o4)cc3)cc2)oc2ccccc12 | > 100 | > 24 | > 24 | > 24 |
| O=c1cc(-c2ccc(OCCOCCN(CCOCCOc3ccc(-c4cc(=O)c5ccccc5o4)cc3)Cc3ccnc4ccccc34)cc2)oc2ccccc12 | – | – | – | 20.4 |
| Cc1c(-c2ccc(OCCOCCOCCOCCOCCOc3ccc(-c4oc5ccccc5c(=O)c4C)cc3)cc2)oc2ccccc2c1=O | 3.1 | 4.6 | 4.2 | 4.8 |
| O=c1cc(-c2ccc(OCCOCCOCCOCCOCCOCCOc3ccc(-c4cc(=O)c5ccccc5o4)cc3)cc2)oc2ccccc12 | 7.1 | 4.9 | 4.3 | 4.8 |
| CCOC(=O)CCN(CCOCCOc1ccc(-c2cc(=O)c3ccccc3o2)cc1)CCOCCOc1ccc(-c2cc(=O)c3ccccc3o2)cc1 | 16 | – | 6.6 | 3.8 |
| O=c1cc(-c2ccc(OCCOCCOCCOCCOc3ccc(-c4cc(=O)c5ccc(F)cc5o4)cc3)cc2)oc2cc(F)ccc12 | > 200 | 2.3 | 2.4 | 2.6 |
| O=c1cc(-c2ccc(OCCOCCOCCOCCOc3ccc(-c4cc(=O)c5c(O)cc(O)cc5o4)cc3)cc2)oc2cc(O)cc(O)c12 | > 200 | 3.1 | 1.9 | 2.2 |
| O=c1cc(-c2ccc(OCCOCCN(CCOCCOc3ccc(-c4cc(=O)c5ccccc5o4)cc3)Cc3cccc(F)c3)cc2)oc2ccccc12 | – | – | – | > 100 |
| O=c1cc(-c2ccc(OCCOCCN(CCOCCOc3ccc(-c4cc(=O)c5ccccc5o4)cc3)Cc3ccccc3)cc2)oc2ccccc12 | > 79 | – | 12.3 | 8.4 |
| Cc1ccc2c(=O)cc(-c3ccc(OCCOCCOCCOCCOc4ccc(-c5cc(=O)c6ccc(C)cc6o5)cc4)cc3)oc2c1 | 88.6 | > 24 | > 24 | > 24 |
| O=c1cc(-c2ccc(OCCOCCOCCOc3ccc(-c4cc(=O)c5c(O)cc(O)cc5o4)cc3)cc2)oc2cc(O)cc(O)c12 | > 200 | 6.7 | 2.7 | 5.6 |
| O=c1cc(-c2ccc(OCCOCCN(CCO)CCOCCOc3ccc(-c4cc(=O)c5ccccc5o4)cc3)cc2)oc2ccccc12 | 6.4 | – | 7.2 | 3.2 |
| CCc1ccc2oc(-c3ccc(OCCOCCOCCOCCOCCOc4ccc(-c5cc(=O)c6cc(CC)ccc6o5)cc4)cc3)cc(=O)c2c1 | > 200 | 6.3 | 4.6 | 4.7 |
| O=c1cc(-c2ccc(OCCOCCOCCOCCOCCOCCOCCOCCOc3ccc(-c4cc(=O)c5ccccc5o4)cc3)cc2)oc2ccccc12 | 4.4 | 6 | 4.6 | 5 |

| Structure (SMILES) | IC50 (RAW264.7) [µM] | IC50 (Leishmania donovani [1]) [µM] | IC50 (Leishmania donovani [2]) [µM] | IC50 (Leishmania donovani [3]) [µM] |
| --- | --- | --- | --- | --- |
| CCc1ccc2oc(-c3ccc(OCCOCCOCCOCCOc4ccc(-c5cc(=O)c6cc(CC)ccc6o5)cc4)cc3)cc(=O)c2c1 | > 100 | > 24 | > 24 | > 24 |
| CCc1ccc2oc(-c3ccc(OCCOCCOCCOCCOCCOCCOc4ccc(-c5cc(=O)c6cc(CC)ccc6o5)cc4)cc3)cc(=O)c2c1 | 5.5 | 3.3 | 2.5 | 3.1 |
| O=c1cc(-c2ccc(OCCOCCN(CCCc3ccccc3)CCOCCOc3ccc(-c4cc(=O)c5ccccc5o4)cc3)cc2)oc2ccccc12 | 85 | – | 18.4 | 8.9 |
| O=c1cc(-c2ccc(OCCOCCOCCOCCOCCOCCOCCOCCOCCOCCOCCOCCOCCOc3ccc(-c4cc(=O)c5ccccc5o4)cc3)cc2)oc2ccccc12 | 8.4 | 7.9 | 8.2 | 9.2 |
| O=c1c(O)c(-c2ccc(OCCOCCOCCOCCOc3ccc(-c4oc5ccccc5c(=O)c4O)cc3)cc2)oc2ccccc12 | – | – | > 24 | > 24 |
| Cc1ccc2oc(-c3ccc(OCCOCCOCCOCCOCCOCCOc4ccc(-c5cc(=O)c6cc(C)ccc6o5)cc4)cc3)cc(=O)c2c1 | > 100 | > 24 | 3.6 | 2.2 |
| O=c1cc(-c2ccc(OCCOCCOCCOCCOCCOc3ccc(-c4cc(=O)c5ccccc5o4)cc3)cc2)oc2ccccc12 | 8.9 | 10.4 | 7.8 | 5.3 |
| CCN(CCOCCOc1ccc(-c2cc(=O)c3ccccc3o2)cc1)CCOCCOc1ccc(-c2cc(=O)c3ccccc3o2)cc1 | 8.3 | – | 5.5 | 3.2 |
| O=c1cc(-c2ccc(OCCOCCN(CCOCCOc3ccc(-c4cc(=O)c5ccccc5o4)cc3)Cc3ccc(F)cc3)cc2)oc2ccccc12 | – | – | – | > 100 |
| COC(=O)c1ccc(CN(CCOCCOc2ccc(-c3cc(=O)c4ccccc4o3)cc2)CCOCCOc2ccc(-c3cc(=O)c4ccccc4o3)cc2)cc1 | 45.7 | – | > 100 | > 100 |
| O=c1cc(-c2ccc(OCCOCCN(CCOCCOc3ccc(-c4cc(=O)c5ccccc5o4)cc3)Cc3ccc([N+](=O)[O-])cc3)cc2)oc2ccccc12 | 70.3 | – | > 100 | > 100 |
| O=c1cc(-c2ccc(OCCOCCOCCOCCOc3ccc(-c4cc(=O)c5c(O)cccc5o4)cc3)cc2)oc2cccc(O)c12 | – | – | > 24 | > 24 |
| O=c1cc(-c2ccc(OCCOCCOCCOCCOCCOCCOc3ccc(-c4cc(=O)c5c(O)cc(O)cc5o4)cc3)cc2)oc2cc(O)cc(O)c12 | – | 11.8 | 1.4 | > 24 |
| O=c1cc(-c2ccc(OCCOCCN(CCOCCOc3ccc(-c4cc(=O)c5ccccc5o4)cc3)Cc3cc(F)c(F)c(F)c3)cc2)oc2ccccc12 | – | – | – | 33.3 |
| CS(=O)(=O)N(CCOCCOc1ccc(-c2cc(=O)c3ccccc3o2)cc1)CCOCCOc1ccc(-c2cc(=O)c3ccccc3o2)cc1 | 96 | – | 0.9 | 0.75 |
| O=c1cc(-c2ccc(OCCOCCN(CCOCCOc3ccc(-c4cc(=O)c5ccccc5o4)cc3)Cc3ccc(C(F)(F)F)cc3)cc2)oc2ccccc12 | – | – | – | 14.1 |
| Cc1ccc(S(=O)(=O)N(CCOCCOc2ccc(-c3cc(=O)c4ccccc4o3)cc2)CCOCCOc2ccc(-c3cc(=O)c4ccccc4o3)cc2)cc1 | > 100 | – | > 100 | 100 |
| O=c1cc(-c2ccc(OCCOCCN(CCOCCOc3ccc(-c4cc(=O)c5ccccc5o4)cc3)Cc3ccccc3F)cc2)oc2ccccc12 | – | – | – | > 100 |
